OXTR ag: human OXTR agonism. activation, % at 3 µM. actives 0.32% (n = 320,000). P30559. AID 2435. CHO-OTR cells, Fluo-8 calcium fluorescence; normalized: DMSO 0%, oxytocin 100%;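 active means activation above the mean of all tested compounds plus 3 SD, cutoff set per screening run, cut at about 20% in these data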;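 further: peak over basal fluorescence ratio from a 100 s FLIPR kinetic read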
V1aR counter: counter-screen for oxytocin receptor agonists: human V1a receptor agonists; actives 0.25% (n = 320,000); CHO-V1R cells, Fluo-8 calcium fluorescence, agonist mode; 0% DMSO, 100% 3 nM vasopressin; P37288; AID 2797; activation, % at 3 µM;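 active means activation above the mean activation of all tested compounds plus 3 SD, per screening run, cut at about 20% in these data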;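 further: signal is peak over basal fluorescence ratio across a 100 second FLIPR read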
Target sequence (P37288 whole entry, looked up): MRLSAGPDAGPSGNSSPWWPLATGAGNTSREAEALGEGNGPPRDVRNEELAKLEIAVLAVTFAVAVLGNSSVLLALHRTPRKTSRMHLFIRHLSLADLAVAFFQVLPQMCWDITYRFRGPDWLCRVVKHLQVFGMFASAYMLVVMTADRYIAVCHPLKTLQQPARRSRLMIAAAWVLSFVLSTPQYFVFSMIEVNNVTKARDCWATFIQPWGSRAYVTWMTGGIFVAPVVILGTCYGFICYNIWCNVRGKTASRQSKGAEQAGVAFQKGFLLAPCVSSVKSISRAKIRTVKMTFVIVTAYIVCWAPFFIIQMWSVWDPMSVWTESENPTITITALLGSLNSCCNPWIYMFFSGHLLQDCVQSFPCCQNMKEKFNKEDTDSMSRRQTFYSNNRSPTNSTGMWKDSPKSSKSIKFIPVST
TRPML3 agonist: activates the human TRPML3 channel; Q8TDD5; HEK293 TRPML3-YFP, Fluo-8 calcium fluorescence; 100% = the carbachol control signal; activation, % at 3 µM; actives 0.29% (n = 220,000);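 active means activation above its plate's cutoff, the mean activation of the plate's test wells plus 3 SD, cut at about 12% in these data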;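 further: 0% = DMSO only wells and 100% = carbachol wells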
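Test system: TRPML3-YFP stable HEK293 cells. Doses: single point at 3 µM. Incubation: dye loading 1 h 37 °C then 30 min ambient, 125 s read. Signal: Fluo-8 calcium dye fluorescence, ex 470-495, em 515-575 nm. Measure: percent activation from peak-to-basal fluorescence ratio, scaled between DMSO and carbachol.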
OXTR potentiate: potentiators of human oxytocin receptor | P30559 | CHO-OTR cells, Fluo-8 calcium fluorescence, potentiator mode; 0% = oxytocin EC15, 100% = EC100 | activation, % at 3 µM | actives 0.061% (n = 320,000) | AID 2445;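 active means activation above that plate's cutoff, the mean activation of tested compounds plus 3 SD, cut at about 6.6% in these data, passing the limit was not always enough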;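 further: 100% uses oxytocin at 75 nM as the full agonist control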
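System: human OTR in CHO cells / Also added: sub-maximal oxytocin, roughly EC15 / Control set: EC15 oxytocin low, 75 nM oxytocin high / Schedule: 6 min compound pre-incubation at room temperature, 100 s kinetic read / Compound: single-point 3.0 µM / Replication: singlicate / Technique: Fluo-8 calcium dye fluorescence / Read-out basis: % activation of max/min ratio relative to oxytocin controls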
TRPN1 ag: activates the zebrafish TRPN1 channel. HEK293 zebrafish TRPN1-YFP, Fluo-8 calcium fluorescence; 100% = response to 87 µM carbachol. AID 1424. actives 0.18% (n = 220,000). activation, % at 3 µM;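 active means activation above its plate's cutoff, the mean activation of test wells on that plate plus 3 SD, cut at about 19% in these data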;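 further: 0% = DMSO alone and 100% = 87 µM carbachol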
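Material: zebrafish TRPN1-YFP in HEK293 cells; Doses: single test compound dose, 3 µM nominal, 0.3% DMSO; Timing: dye loading 1 h at 37 °C, then 30 min room temperature; Technique: intracellular calcium fluorescence with Fluo-8; Benchmarks: high carbachol 87 µM, low DMSO alone.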
OXTR agonist cf: human OXTR agonism, confirmation. activation, % at 3 µM. CHO-OTR cells, Fluo-8 calcium fluorescence, agonist. actives 20% (n = 390). shares compounds with OXTR ag;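 active means mean activation above about 20% derived from the earlier single-dose screen, limit read from the data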;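 further: peak over minimum fluorescence ratio per well during a 100 second FLIPR read; 0% = DMSO alone and 100% = oxytocin high control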
V1R ag counter 3x: counter-screen for oxytocin receptor agonists: V1a receptor agonists; shares compounds with OXTR ag; actives 10% (n = 390); activation, % at 3 µM; CHO-V1R cells, Fluo-8 calcium fluorescence, agonist; AID 434991;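 active means mean activation over triplicate exceeds the hit threshold set in the earlier primary screen, cut at about 20% in these data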;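 further: peak over basal fluorescence ratio within a 100 second read; 0% = DMSO alone and 100% = 3 nM vasopressin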
Starred values were filed as active, the others as inactive; . = no result shown. The list is not random: actives were taken first. Their share in the collection is about 0.55%.

SMILES	OXTR ag	V1aR counter	TRPML3 agonist	OXTR potentiate	TRPN1 ag	OXTR agonist cf	V1R ag counter 3x
Cc1cc(NS(=O)(=O)c2ccc(NC(=O)c3c(F)c(F)c(F)c(F)c3F)cc2)nc(C)n1	0.1	0.9	.	-8.9	.	.	.
CCCOc1ccc(/C=C/C(=O)N2CCOCC2)cc1	1.8	1.0	.	2.1	.	.	.
NC(=O)c1cc(S(=O)(=O)NCc2ccc(F)cc2)cs1	20.0*	1.0	.	-6.4	.	-0.2	0.0
COc1cc(CNCCc2ccc(F)cc2)ccc1OCc1ccc(Cl)nc1	22.2*	12.6	0.7	-14.1	0.0	10.0	1.4
COC(=O)NNC(=O)C12CC3CC(CC(C3)C1)C2	0.3	0.3	0.7	-8.6	0.4	.	.
CCCCCCCCNC(C)C(O)c1ccc(SC(C)C)cc1 (configuration not stated)	22.8*	3.6	-0.1	-8.0	-2.6	1.8	5.8
COCC(=O)Nc1ncc(S(=O)(=O)c2ccc([N+](=O)[O-])cc2)s1	4.6	4.1	1.1	-3.1	2.0	.	.
CCOc1ccc(NS(=O)(=O)c2ccc(C(=O)NCc3ccncc3)cc2)cc1	7.3	7.8	.	-14.1	.	.	.
CCCNC(=O)Cn1c(=O)/c(=C\c2ccc(-c3cccc([N+](=O)[O-])c3)o2)s/c1=C\C(=O)C(C)(C)C	1.8	1.7	0.7	-11.0	0.0	.	.
COc1ccc(C(=O)/C=C/c2ccccc2)c(OC)c1	-1.6	-1.5	-0.2	-6.2	-1.1	.	.
COc1ccc(C(=O)NC(=S)NNC(=O)c2ccccc2O)cc1	8.1	5.2	.	-15.8	.	.	.
CCOc1ccc(CCNC(=O)CSc2cc(=O)n(CC)c3ccccc23)cc1OCC	-2.5	-1.4	-0.2	10.8	0.2	.	.
N#Cc1cccc(NC(=O)COC(=O)c2cc(S(=O)(=O)Nc3ccccc3Cl)ccc2O)c1	19.7*	15.0	.	-9.9	.	11.1	11.1
COc1cccc2c1C(=O)c1c(O)c3c(c(O)c1C2=O)C[C@@](O)(C(=O)CO)C[C@@H]3O[C@H]1C[C@H](N)[C@@H](O)[C@H](C)O1	22.8*	17.7	.	-11.6	.	11.1	19.8
C=CCNc1ncnc2c1[nH]c1ccc(Cl)cc12	21.6*	12.2	5.8	-6.5	7.9	11.5	9.8
Cc1ccc(S(=O)(=O)c2nnn3c2nc(NC2CCN(Cc4ccccc4)CC2)c2ccccc23)cc1C	20.3*	-0.4	.	-10.4	.	-0.6	-0.2
Oc1ccc(Cl)cc1CNCc1ccc(F)cc1	27.6*	9.3	.	-15.7	.	27.5*	18.6
CN(c1ccccc1)c1ccc(/C=C/[N+](=O)[O-])cc1	28.8*	15.2	10.1	-11.7	16.5	25.6*	32.4*
CCCCOc1ccc(CSCCN)cc1Cl	21.3*	12.6	1.6	-12.6	0.6	7.0	1.7
COc1ccc(CNC(=O)CN2C(=O)COc3ccc(S(=O)(=O)N4CCCCC4)cc32)cc1	-0.8	-0.1	.	-5.4	.	.	.
Cc1cc(N2CCCCC2)nc(NCc2ccccc2)n1	25.3*	15.1	6.3	-20.6	47.4*	11.0	12.9
Cc1cc(OCC(=O)Nc2ccncc2)c(C)cc1Br	20.7*	17.0	2.6	-10.3	4.4	11.3	9.6
O=C(NNC(=S)NC(=O)c1ccccc1)c1cccc([N+](=O)[O-])c1	29.4*	13.9	.	-12.7	.	15.9	20.6*
CC1=CC(=O)C=C(C)C1=NOS(=O)(=O)c1ccccc1	.	.	6.7	.	4.2	.	.
Clc1ccc2c(c1)C(N1CCNCC1)Cc1ccccc1S2 (configuration not stated)	29.4*	11.7	2.2	-17.6	15.7	20.8*	7.0
O=C(COC(=O)c1cc(S(=O)(=O)Nc2ccccc2Cl)ccc1O)Nc1nc2ccccc2s1	.	.	1.0	.	1.4	.	.
Cc1c(NC(=O)c2ccc(NS(=O)(=O)c3ccccc3)cc2)c(=O)n(-c2ccccc2)n1C	-0.2	-0.8	.	-5.7	.	.	.

Source: PubChem (The Scripps Research Institute Molecular Screening Center)
